Assay results taken from ChEMBL document CHEMBL1152176, “Pyrazoline-based mycobactin analogues as MAO-inhibitors” (Bioorg Med Chem Lett, 2008).

Key:
[1] = molecular target: T1, Amine oxidase [flavin-containing] A (Rattus norvegicus, UniProt P21396); test: Inhibition of MAOA in rat liver homogenates preincubated for 60 mins; format: tissue-based
T1 sequence (P21396 whole entry): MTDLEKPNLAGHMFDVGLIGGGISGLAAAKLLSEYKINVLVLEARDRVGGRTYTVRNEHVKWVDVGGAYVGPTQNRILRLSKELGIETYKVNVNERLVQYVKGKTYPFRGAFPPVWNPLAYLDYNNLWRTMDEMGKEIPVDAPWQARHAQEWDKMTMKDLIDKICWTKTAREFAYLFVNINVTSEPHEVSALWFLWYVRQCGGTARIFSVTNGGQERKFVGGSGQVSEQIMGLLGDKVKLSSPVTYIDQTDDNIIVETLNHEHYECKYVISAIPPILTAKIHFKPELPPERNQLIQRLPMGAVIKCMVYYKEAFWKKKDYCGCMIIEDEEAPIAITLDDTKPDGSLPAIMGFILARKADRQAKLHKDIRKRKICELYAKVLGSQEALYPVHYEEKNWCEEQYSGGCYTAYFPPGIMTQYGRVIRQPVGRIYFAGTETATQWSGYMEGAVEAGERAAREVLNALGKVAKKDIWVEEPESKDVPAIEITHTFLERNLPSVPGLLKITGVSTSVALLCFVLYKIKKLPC
Outline: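 Rat liver MAO assayed by Holt's spectrophotometric method. The chromogenic mix was vanillinic acid, 4-aminoantipyrine and peroxidase type II in potassium phosphate pH 7.6, preincubated with p-tyramine. Inhibitors were preincubated with enzyme at 37 °C for 60 min. A498 was read at 37 °C for 60 min. IC50 came from residual activity versus [I]; mean of three independent experiments.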

[2] = molecular target: T2, Amine oxidase [flavin-containing] B (Rattus norvegicus, UniProt P19643); test: Inhibition of MAOB in rat liver homogenates preincubated for 60 mins; format: tissue-based
T2 sequence (P19643 whole entry): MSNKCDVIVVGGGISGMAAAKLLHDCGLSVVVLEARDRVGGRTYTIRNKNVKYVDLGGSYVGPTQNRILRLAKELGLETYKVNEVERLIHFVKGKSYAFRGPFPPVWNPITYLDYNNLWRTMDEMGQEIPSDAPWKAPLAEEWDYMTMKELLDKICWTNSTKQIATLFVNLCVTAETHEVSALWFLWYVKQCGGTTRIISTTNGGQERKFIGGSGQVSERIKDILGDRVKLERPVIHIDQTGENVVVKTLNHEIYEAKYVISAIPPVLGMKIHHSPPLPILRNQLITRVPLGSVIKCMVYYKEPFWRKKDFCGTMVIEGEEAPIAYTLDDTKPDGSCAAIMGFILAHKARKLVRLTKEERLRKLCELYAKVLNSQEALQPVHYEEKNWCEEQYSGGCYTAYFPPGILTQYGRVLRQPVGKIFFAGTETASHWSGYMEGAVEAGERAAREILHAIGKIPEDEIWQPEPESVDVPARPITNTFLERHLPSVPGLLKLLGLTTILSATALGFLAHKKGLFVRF

[3] = Inhibition of rat liver monoamine oxidase by Lineweaver-Burke plot

Row | SMILES | IC50 [1] | IC50 [2] | Ki [3]
1 | Oc1ccccc1C1=NN(C(=S)Nc2ccccc2)C(c2ccccc2O)C1 (configuration not stated) | 58.1 µM | 420 µM | 48.5 µM
2 | COc1ccc(NC(=S)N2N=C(c3ccc(O)cc3O)CC2c2ccc(O)cc2)cc1 (configuration not stated) | 69.6 µM | 456 µM | 85.5 µM
3 | COc1ccc(NC(=S)N2N=C(c3ccccc3O)CC2c2ccccc2O)cc1 (configuration not stated) | 470 µM | 40.8 µM | 36.2 µM
4 | O=C(NCCN1CCOCC1)c1ccc(Cl)cc1 [MOCLOBEMIDE] |  | 480 µM | 2.25 µM
5 | COc1ccccc1NC(=S)N1N=C(c2ccccc2O)CC1c1ccccc1O (configuration not stated) | 144 µM | 171 µM | 
6 | COc1cc(C2CC(c3ccccc3O)=NN2C(=S)Nc2ccc(C)cc2)ccc1O (configuration not stated) | 50.6 µM | 481 µM | 75.1 µM
7 | COc1ccccc1C1CC(c2ccccc2O)=NN1C(=S)Nc1ccccc1 (configuration not stated) | 74.2 µM | 419 µM | 63.6 µM
8 | Oc1ccc(C2CC(c3ccccc3)=NN2C(=S)Nc2ccccc2)cc1 (configuration not stated) | 476 µM | 48.6 µM | 40.6 µM
9 | C#CCN(C)[C@H](C)Cc1ccccc1 [SELEGILINE] |  |  | 1.9 µM
10 | C#CCN(C)Cc1ccccc1 [PARGYLINE] |  | 3.85 µM | 3.25 µM
11 | COc1ccc(NC(=S)N2N=C(c3ccccc3O)CC2c2ccc(O)cc2)cc1 (configuration not stated) | 401 µM | 41.1 µM | 39.2 µM
12 | Oc1ccccc1C1CC(c2ccccc2)=NN1C(=S)Nc1ccccc1 (configuration not stated) | 451 µM | 35.5 µM | 34.7 µM
13 | C#CCN(C)CCCOc1ccc(Cl)cc1Cl [CLORGILINE] |  |  | 1.99 µM
14 | Cc1ccc(NC(=S)N2N=C(c3ccccc3O)CC2c2ccccc2O)cc1 (configuration not stated) | 400 µM | 37.7 µM | 35 µM
15 | Cc1ccccc1NC(=S)N1N=C(c2ccccc2O)CC1c1ccccc1O (configuration not stated) | 170 µM | 180 µM | 
16 | Oc1ccccc1C1=NN(C(=S)Nc2ccccc2)C(c2ccccc2Cl)C1 (configuration not stated) | 20 µM | 455 µM | 18.6 µM
17 | COc1ccc(C2CC(c3ccccc3O)=NN2C(=S)Nc2ccccc2)cc1 (configuration not stated) | 2.84 µM | 415 µM | 2.5 µM
18 | Cc1ccccc1NC(=S)N1N=C(c2ccccc2O)CC1c1ccc(O)cc1 (configuration not stated) | 189 µM | 180 µM | 

Row | SMILES | IC50 [1] | IC50 [2] | Ki [3]
19 | Oc1ccccc1C1=NN(C(=S)Nc2ccccc2)C(c2ccc(Cl)cc2)C1 (configuration not stated) | 23.2 µM | 400 µM | 20.1 µM
20 | COc1cc(C2CC(c3ccccc3O)=NN2C(=S)Nc2ccccc2OC)ccc1O (configuration not stated) | 170 µM | 201 µM | 
21 | COc1ccc(NC(=S)N2N=C(c3ccc(O)cc3O)CC2c2ccc(O)c(OC)c2)cc1 (configuration not stated) | 53.4 µM | 475 µM | 71.1 µM
22 | Oc1ccccc1C1=NN(C(=S)Nc2ccccc2)C(c2cccs2)C1 (configuration not stated) | 5.56 µM |  | 
23 | COc1ccc(NC(=S)N2N=C(c3ccccc3O)CC2c2ccc(O)c(OC)c2)cc1 (configuration not stated) | 48.9 µM | 477 µM | 60.5 µM
24 | NC(=S)N1N=C(c2ccccc2O)CC1c1ccc(O)cc1 (configuration not stated) | 466 µM | 19.5 µM | 15.2 µM
25 | Oc1ccccc1C1=NN(C(=S)Nc2ccccc2)C(c2ccco2)C1 (configuration not stated) | 33.4 µM | 440 µM | 27.5 µM
26 | Oc1ccc(C2CC(c3ccccc3O)=NN2C(=S)Nc2ccccc2)cc1 (configuration not stated) | 67.2 µM | 400 µM | 50.5 µM
27 | COc1cc(C2CC(c3ccccc3O)=NN2C(=S)Nc2ccccc2)ccc1O (configuration not stated) | 40.1 µM | 451 µM | 62.7 µM
28 | Oc1ccc(C2CC(c3ccc(O)cc3O)=NN2C(=S)Nc2ccccc2)cc1 (configuration not stated) | 58.6 µM | 470 µM | 80 µM
29 | COc1ccccc1NC(=S)N1N=C(c2ccccc2O)CC1c1ccc(O)cc1 (configuration not stated) | 151 µM | 144 µM | 
30 | Cc1ccc(NC(=S)N2N=C(c3ccccc3O)CC2c2ccc(O)cc2)cc1 (configuration not stated) | 475 µM | 46.1 µM | 42.9 µM
31 | COc1ccccc1NC(=S)N1N=C(c2ccc(O)cc2O)CC1c1ccc(O)cc1 (configuration not stated) | 148 µM | 171 µM | 
32 | COc1cc(C2CC(c3ccccc3O)=NN2C(=S)Nc2ccccc2C)ccc1O (configuration not stated) | 201 µM | 198 µM | 
33 | COc1cc(C2CC(c3ccc(O)cc3O)=NN2C(=S)Nc2ccccc2)ccc1O (configuration not stated) | 65.6 µM | 490 µM | 79.2 µM
34 | Oc1ccc(C2=NN(C(=S)Nc3ccccc3)C(c3ccc(O)cc3)C2)cc1 (configuration not stated) | 32.1 µM | 486 µM | 30.6 µM
35 | COc1cc(C2CC(c3ccc(O)cc3O)=NN2C(=S)Nc2ccccc2OC)ccc1O (configuration not stated) | 180 µM | 170 µM | 
36 | Oc1ccccc1C1=NN(C(=S)Nc2ccccc2)C(c2ccccc2)C1 (configuration not stated) | 49.2 µM | 439 µM | 40.2 µM
